Assay [1] deals with T1, Renin (Homo sapiens, UniProt P00797).
T1 sequence (P00797 whole entry): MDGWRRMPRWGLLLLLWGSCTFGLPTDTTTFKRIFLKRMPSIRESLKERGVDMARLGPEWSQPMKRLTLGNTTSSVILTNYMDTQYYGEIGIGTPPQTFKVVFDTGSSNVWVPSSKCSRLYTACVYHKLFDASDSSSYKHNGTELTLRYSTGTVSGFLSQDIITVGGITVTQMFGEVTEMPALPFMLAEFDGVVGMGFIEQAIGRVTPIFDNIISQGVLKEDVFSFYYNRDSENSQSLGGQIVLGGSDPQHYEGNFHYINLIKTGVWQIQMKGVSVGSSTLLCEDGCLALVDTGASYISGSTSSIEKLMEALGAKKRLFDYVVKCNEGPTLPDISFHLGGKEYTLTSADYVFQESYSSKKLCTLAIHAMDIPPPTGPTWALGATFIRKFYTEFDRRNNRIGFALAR
Description: Inhibition of purified human renal renin at pH 6. Summed up: (§1)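 Purified human renal renin enzyme assay at pH 6.0, following a previously described method. IC50 values were determined. Where IC50 exceeded 10^-6 M, no IC50 was determined and percent inhibition was reported at the stated concentration.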

Assay [2] deals with T2, Cathepsin D (Bos taurus) (UniProt P80209).
T2 sequence (whole entry): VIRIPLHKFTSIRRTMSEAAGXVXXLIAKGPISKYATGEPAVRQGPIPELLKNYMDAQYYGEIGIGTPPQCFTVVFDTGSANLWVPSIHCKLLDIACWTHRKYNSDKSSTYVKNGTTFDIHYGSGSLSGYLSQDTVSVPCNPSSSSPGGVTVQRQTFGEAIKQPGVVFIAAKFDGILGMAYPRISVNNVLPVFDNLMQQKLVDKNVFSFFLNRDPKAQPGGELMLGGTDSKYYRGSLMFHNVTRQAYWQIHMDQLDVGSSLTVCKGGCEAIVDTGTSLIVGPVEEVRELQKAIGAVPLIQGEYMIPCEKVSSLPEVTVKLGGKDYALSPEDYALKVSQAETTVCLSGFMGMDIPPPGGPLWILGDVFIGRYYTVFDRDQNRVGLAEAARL
Kind of assay: Tested for inhibition of Cathepsin D from bovine was determined at 10e-5 M.

Assay [3] has as its target Pepsin A (Sus scrofa) (UniProt P00791). Description: In vitro inhibitory activity against porcine pepsin was determined at 10e-5 M.
The target is the same in assay [4]. Kind of assay: Inhibitory activity against Porcine pepsin at a concentration of 10e-5 M.
In assay [5] the target is T2, Cathepsin D (Bos taurus). Kind of assay: Tested for inhibition of Cathepsin D from bovine at a concentration of 10e-5 M.
Assay [6] deals with T3, Renin (Homo sapiens) (UniProt P00797).
T3 sequence (whole entry): T1 sequence (P00797 whole entry)
Kind of assay: The compound was tested in vitro for inhibition of purified human renal renin at pH 6 and a concentration of 10e-6 M. A digest of the protocol: as §1

Sequence of Pepsin A (Sus scrofa) (P00791 60-385 limits assumed): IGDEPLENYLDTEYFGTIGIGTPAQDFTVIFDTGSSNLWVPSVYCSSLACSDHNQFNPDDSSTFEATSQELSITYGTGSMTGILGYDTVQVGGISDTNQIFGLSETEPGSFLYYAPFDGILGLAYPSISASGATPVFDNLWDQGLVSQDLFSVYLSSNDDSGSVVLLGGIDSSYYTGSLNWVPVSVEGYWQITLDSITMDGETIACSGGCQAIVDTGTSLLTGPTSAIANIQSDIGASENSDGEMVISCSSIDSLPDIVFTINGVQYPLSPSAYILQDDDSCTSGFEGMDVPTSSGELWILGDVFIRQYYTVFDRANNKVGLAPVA

The term IC50 denotes the concentration at which inhibition is half-maximal. High values mean weaker potency, low ones greater potency. Broadly, the inhibition is the share of the control response that was lost under treatment. Compound `COP(=O)(C[C@H](O)[C@H](CC1CCCCC1)NC(=O)[C@H](Cc1c[nH]cn1)NC(=O)[C@H](Cc1ccccc1)NC(=O)CC(C)(C)C)OC` registered a 50% inhibitory concentration (IC50) in assay [1] of 47 nM. For the same compound, the inhibition in assay [2] is 6%; in assay [3], 3%. As to `CC(C)OP(=O)(C[C@H](O)[C@H](CC1CCCCC1)NC(=O)[C@H](Cc1c[nH]cn1)NC(=O)[C@H](Cc1ccccc1)NC(=O)OC(C)(C)C)OC(C)C`, in assay [1], the half-inhibitory concentration (IC50) was found to be 1500 nM. In assay [1], `CCOP(=O)(C[C@H](O)[C@H](CC1CCCCC1)NC(=O)[C@H](Cc1c[nH]cn1)NC(=O)[C@H](Cc1ccccc1)NC(=O)OC(C)(C)C)OCC` came in with an IC50 of 72 nM. The inhibition in assay [4] and in assay [5] was 0% each time. Consider `COP(=O)(C[C@H](O)[C@H](Cc1ccccc1)NC(=O)[C@H](Cc1c[nH]cn1)NC(=O)[C@H](Cc1ccccc1)NC(=O)OC(C)(C)C)OC`, for which half-maximal inhibition in assay [1] (IC50) was put at 1500 nM. The same measure, in the same setting: the figure for `COP(=O)(CC(O)[C@H](Cc1ccccc1)NC(=O)[C@H](C)NC(=O)C(Cc1ccccc1)NC(=O)OC(C)(C)C)OC` (stereo partly specified) is 15000 nM. Same read-out and setting: the figure for `COP(=O)(O)C[C@H](O)[C@H](CC1CCCCC1)NC(=O)[C@H](CC(C)C)NC(=O)[C@H](Cc1ccccc1)NC(=O)OC(C)(C)C` is 350 nM; for `COP(=O)(C[C@@H](O)[C@H](Cc1ccccc1)NC(=O)[C@H](Cc1c[nH]cn1)NC(=O)[C@H](Cc1ccccc1)NC(=O)OC(C)(C)C)OC` it is 4000 nM. The same measure, in the same setting: for `COP(=O)(C[C@H](O)[C@H](CC1CCCCC1)NC(=O)[C@H](Cc1c[nH]cn1)NC(=O)[C@H](Cc1ccccc1)NC(=O)OC(C)(C)C)OC` the value was 39 nM.

For the compound `CC(C)(C)OC(=O)N[C@@H](Cc1ccccc1)C(=O)N[C@@H](Cc1c[nH]cn1)C(=O)N[C@@H](CC1CCCCC1)[C@@H](O)CP(C)(C)=O` (stereo in doubt; 23), the inhibition in assay [6] turned out to be 24%.

In assay [6], `CC(C)(C)OC(=O)N[C@@H](Cc1ccccc1)C(=O)N[C@@H](Cc1c[nH]cn1)C(=O)N[C@@H](CC1CCCCC1)[C@@H](O)CP(C)(C)=O` (stereo in doubt; 24) displayed an inhibition of 49%. `CCOC(=O)N[C@@H](Cc1ccccc1)C(=O)N[C@@H](Cc1c[nH]cn1)C(=O)N[C@@H](CC1CCCCC1)[C@@H](O)CP(=O)(OC)OC`: the IC50 in assay [1] was 50 nM. Moreover, the inhibition was 0% in assay [2] and 4% in assay [3]. In the case of `COP(=O)(C[C@H](O)[C@H](CC(C)C)NC(=O)[C@H](Cc1c[nH]cn1)NC(=O)[C@H](Cc1ccccc1)NC(=O)OC(C)(C)C)OC`, the IC50 in assay [1] was determined as 5100 nM.

The compound `CC(C)(C)OC(=O)N[C@@H](Cc1ccccc1)C(=O)N[C@@H](Cc1c[nH]cn1)C(=O)N[C@@H](CC1CCCCC1)[C@@H](O)CP1(=O)OCCCO1` yielded a 50% inhibitory concentration (IC50) in assay [1] of 80 nM. Further, the inhibition in assay [2] stood at 0%; in assay [3], 2%. On to `COP(=O)(C[C@@H](O)[C@H](CC1CCCCC1)NC(=O)[C@H](Cc1c[nH]cn1)NC(=O)[C@H](Cc1ccccc1)NC(=O)OC(C)(C)C)OC`, for which, in assay [1], the IC50 was 90 nM. Turning to `COP(=O)(C[C@H](O)[C@H](CC1CCCCC1)NC(=O)[C@H](CC(C)C)NC(=O)[C@H](Cc1ccccc1)NC(=O)OC(C)(C)C)OC`, in assay [1], half-maximal inhibition (IC50) was put at 20 nM. Further, the inhibition in assay [2] was 86%; in assay [3], 21%. For the compound `CCCCOP(=O)(C[C@H](O)[C@H](CC1CCCCC1)NC(=O)[C@H](Cc1c[nH]cn1)NC(=O)[C@H](Cc1ccccc1)NC(=O)OC(C)(C)C)OCCCC`, inhibition in assay [1] was half-maximal at 400 nM (IC50).

For the origin of these results see ChEMBL document CHEMBL1125041, “New inhibitors of renin that contain novel phosphostatine Leu-Val replacements” (J Med Chem, 1990).
